Results: ChEMBL document CHEMBL4825683, “Synthesis and approbation of new neuroprotective chemicals of pyrrolyl- and indolylazine classes in a cell model of Alzheimer's disease” (Eur J Med Chem, 2021)
The source made the active and inactive calls. No cut-off for these calls is given here.

Key:
[1] = molecular target: T1, Heat shock factor protein 1 (Homo sapiens) (UniProt Q00613); experiment: Activation of Hsf1 in human MSC-NEU cells assessed as induction of HSP70 accumulation at 1 uM incubated for 24 hrs by Western blotting analysis relative to control; format: cell-based; conditions: MSC-NEU cell, filed as activator
T1 sequence (whole entry): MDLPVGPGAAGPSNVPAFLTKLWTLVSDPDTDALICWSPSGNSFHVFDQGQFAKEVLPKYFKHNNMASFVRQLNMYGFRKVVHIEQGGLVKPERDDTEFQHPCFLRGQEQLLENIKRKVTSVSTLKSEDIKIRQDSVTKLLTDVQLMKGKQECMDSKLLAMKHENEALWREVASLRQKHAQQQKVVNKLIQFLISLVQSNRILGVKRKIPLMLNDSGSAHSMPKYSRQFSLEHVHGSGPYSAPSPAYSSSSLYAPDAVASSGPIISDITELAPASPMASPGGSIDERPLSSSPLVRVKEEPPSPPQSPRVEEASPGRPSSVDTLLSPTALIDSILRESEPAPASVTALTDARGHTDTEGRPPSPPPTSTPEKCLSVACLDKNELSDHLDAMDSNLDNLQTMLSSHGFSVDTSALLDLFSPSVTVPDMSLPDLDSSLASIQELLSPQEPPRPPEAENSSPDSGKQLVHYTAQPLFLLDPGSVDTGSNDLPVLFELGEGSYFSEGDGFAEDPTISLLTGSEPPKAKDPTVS
Procedure, shortened: (§1)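 MSC-NEU cells: human dental-pulp mesenchymal stem cells (MSC-DP) grown in DMEM/F12 with 10% FBS, 100 units/mL penicillin and 0.1 mg/mL streptomycin at 37 °C, 5% CO2. They were then reprogrammed to a neuronal phenotype over 5 days in Neurobasal medium with B27 supplement, 3% FBS and the same antibiotics.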

[2] = molecular target: T1, Heat shock factor protein 1 (Homo sapiens); experiment: Activation of Hsf1 in human MSC-NEU cells assessed as induction of HSP90 accumulation at 1 uM incubated for 24 hrs by Western blotting analysis relative to control; format: cell-based; conditions: MSC-NEU cell; for fold change (FC): filed as activator; procedure, shortened: as §1
[3] = molecular target: T1, Heat shock factor protein 1 (Homo sapiens); experiment: Activation of Hsf1 in human MSC-NEU cells assessed as increase in HSP70 substrate-binding chaperone activity at 1 uM incubated for 24 hrs by protein-protein interaction assay relative to control; format: cell-based; conditions: MSC-NEU cell, filed as activator; procedure, shortened: as §1
[4] = Cytotoxicity against human MSC-NEU cells assessed as reduction in cell viability measured after 48 hrs by MTT assay; format: cell-based; conditions: read-out: LC50
Procedure, shortened: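 Human dental pulp mesenchymal stem cells (MSC-DP) were grown in DMEM/F12 with 10% FBS, penicillin and streptomycin at 37 °C and 5% CO2. They were then reprogrammed to a neuronal phenotype (MSC-NEU) over 5 days in Neurobasal medium with B27 supplement, 3% FBS and antibiotics.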

[5] = Neuroprotective activity against amyloid beta (1 to 42)-stimulated human MSC-NEU cells assessed as increase in cell index incubated for 48 hrs by xCELLigence RTCA analysis; format: functional; procedure, shortened: as §1
[6] = Inhibition of amyloid beta (1 to 42)-induced cellular senescence in human MSC-NEU cells assessed as reduction in beta-galactosidase activity at 1 uM measured after 48 hrs by X-Gal staining based analysis relative to control; format: functional, MSC-NEU cell; procedure, shortened: as §1
[7] = Inhibition of amyloid beta(1 to 42)-induced apoptosis in human MSC-NEU cells assessed as reduction in caspase-3 activity at 1 uM measured after 24 hrs by fluorescence based analysis relative to control; format: functional, MSC-NEU cell; procedure, shortened: as §1
[8] = Inhibition of amyloid beta(1 to 42)-induced apoptosis in human MSC-NEU cells at 1 uM measured after 24 hrs by AnnexinV-Alexafluor647/propidium iodide staining based flow cytomtery relative to control; format: functional, MSC-NEU cell; procedure, shortened: as §1
[9] = molecular target: T1, Heat shock factor protein 1 (Homo sapiens); experiment: Activation of Hsf1 in human HEK293 cells transfected with Hsp70.1pr-luc plasmid at 1 uM incubated for 24 hrs by luciferase reporter gene based luminescence assay; format: cell-based; conditions: filed as activator

Structure (SMILES) | fold change (FC) [1] | Activity [2] | fold change (FC) [3] | CC50 at 48 h [4] [µM] | Activity [5] [%] | fold change (FC) [6] | fold change (FC) [7] | fold change (FC) [8] | Activity [9] | fold change (FC) [2]
Brc1ccc2[nH]cc(-c3ncnc4ccccc34)c2c1 | 1.9 | inactive | 1.3 | 279 | 10 | 1.04 | 2.51 | 4.2 | Active | 
Clc1nccc(-c2c[nH]c3ccc(Br)cc23)n1 | 2.7 |  | 1.3 | 316 | 10 | 1.17 | 2.04 | 4.2 | Active | 1.6
C[n+]1c2ccccc2c(-c2c[nH]c3ccc(O)cc23)c2ccccc21.[I-] | 2.2 |  | 1.3 | > 1000 | 10 | 1.22 | 2.24 | 4.2 | Active | 2.1
O=c1[nH]c2ccccc2nc1-c1ccc(-c2ccccc2)[nH]1 | 1.6 |  | 1.3 | 494 | 10 | 1.12 | 2.12 | 4.2 | Active | 1.85
